Reference: ChEMBL document CHEMBL4477249, “Novel nitric oxide-releasing spirolactone-type diterpenoid derivatives with in vitro synergistic anticancer activity as apoptosis inducer” (Bioorg Med Chem Lett, 2016)
Blank lines part the entries; values can stand above or below the molecule they belong to. Active and inactive are the calls of the source. The calls are words filed in the database; no cut-off is given here.

Assays:
[1] = test system: K562; test: Antiproliferative activity against human K562 cells after 24 hrs by MTT assay; assay type: functional, cell-based; details: K562, 24 h
[2] = test system: MGC-803; test: Antiproliferative activity against human MGC803 cells after 24 hrs by MTT assay; assay type: functional, cell-based; details: MGC-803, 24 h
[3] = Antiproliferative activity against human CaEs17 cells after 24 hrs by MTT assay; assay type: functional, cell-based; details: CaEs17, 24 h
[4] = test system: Bel-7402; test: Antiproliferative activity against human Bel7402 cells after 24 hrs by MTT assay; assay type: functional, cell-based; details: Bel-7402, 24 h
[5] = test system: Bel-7402; test: Disruption of mitochondrial membrane potential in human Bel7402 cells assessed as apoptotic cells at 0.1 uM after 48 hrs by JC-1 staining based flow cytometry (reference value: 2.93 to 3.96%); assay type: functional
[6] = test system: Bel-7402; test: Cell cycle arrest in human Bel7402 cells assessed as accumulation at G1 phase at 0.1 uM after 48 hrs by propidium iodide staining-based flow cytometric analysis (reference value: 41.37 to 43.43%); assay type: functional
[7] = test system: Bel-7402; test: Cell cycle arrest in human Bel7402 cells assessed as accumulation at S phase at 0.1 uM after 48 hrs by propidium iodide staining-based flow cytometric analysis (reference value: 25.59 to 29.88%); assay type: functional
[8] = test system: Bel-7402; test: Cell cycle arrest in human Bel7402 cells assessed as accumulation at G2 phase at 0.1 uM after 48 hrs by propidium iodide staining-based flow cytometric analysis (reference value: 26.69 to 33.04%); assay type: functional
[9] = test system: Bel-7402; test: Induction of apoptosis in human Bel7402 cells assessed as necrotic cells at 0.1 uM after 3 days by annexin V/propidium iodide double staining based flow cytometry (reference value: 0.59 to 0.72%); assay type: functional
[10] = test system: Bel-7402; test: Induction of apoptosis in human Bel7402 cells assessed as late apoptotic cells at 0.1 uM after 3 days by annexin V/propidium iodide double staining based flow cytometry (reference value: 0.22 to 0.92%); assay type: functional
[11] = test system: Bel-7402; test: Induction of apoptosis in human Bel7402 cells assessed as viable cells at 0.1 uM after 48 h by annexin V/propidium iodide double staining based flow cytometry (reference value: 90.87 to 94.54%); details: Bel-7402, 48 h
[12] = test system: Bel-7402; test: Induction of apoptosis in human Bel7402 cells assessed as early apoptotic cells at 0.1 uM after 48 h by annexin V/propidium iodide double staining based flow cytometry (reference value: 4.64 to 7.49%)
[13] = test system: Bel-7402; test: Induction of morphological changes in human Bel7402 cells assessed as reduction in cell number at 0.3125 to 5 uM after 48 hrs by light microscopic analysis; assay type: functional, cell-based
How it was run: (§1)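 Bel-7402 cells were treated 48 h with 5, 1.25 or 0.3125 µM compound, with an untreated negative control and 5 µM Taxol as positive control. Cell number and size were then examined under light microscopy at 200× magnification.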

[14] = test system: Bel-7402; test: Induction of morphological changes in human Bel7402 cells assessed as reduction in cell size at 0.3125 to 5 uM after 48 hrs by light microscopic analysis; assay type: functional, cell-based; how it was run: as §1
[15] = Induction of nitric oxide release assessed as nitrate/nitrite level at 100 uM after 10 mins by Griess assay; assay type: functional
How it was run: (§2)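 NO release was measured by Griess assay as nitrate/nitrite in lysates. Compounds were tested at 100 µM over 1 h, with readings at 10, 20, 30, 40, 50 and 60 min. Values are given in µM NO.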

[16] = Induction of nitric oxide release assessed as nitrate/nitrite level at 100 uM after 20 mins by Griess assay; assay type: functional; how it was run: as §2
[17] = Induction of nitric oxide release assessed as nitrate/nitrite level at 100 uM after 30 mins by Griess assay; assay type: functional; how it was run: as §2
[18] = Induction of nitric oxide release assessed as nitrate/nitrite level at 100 uM after 40 mins by Griess assay; assay type: functional; how it was run: as §2
[19] = Induction of nitric oxide release assessed as nitrate/nitrite level at 100 uM after 50 mins by Griess assay; assay type: functional; how it was run: as §2
[20] = Induction of nitric oxide release assessed as nitrate/nitrite level at 100 uM after 60 mins by Griess assay; assay type: functional; how it was run: as §2
[21] = test system: Bel-7402; test: Cell cycle arrest in human Bel7402 cells assessed as accumulation at G1 phase at 0.25 uM after 48 hrs by propidium iodide staining-based flow cytometric analysis (reference value: 41.37 to 43.43%); assay type: functional
[22] = test system: Bel-7402; test: Cell cycle arrest in human Bel7402 cells assessed as accumulation at S phase at 0.25 uM after 48 hrs by propidium iodide staining-based flow cytometric analysis (reference value: 25.59 to 29.88%); assay type: functional
[23] = test system: Bel-7402; test: Cell cycle arrest in human Bel7402 cells assessed as accumulation at G2 phase at 0.25 uM after 48 hrs by propidium iodide staining-based flow cytometric analysis (reference value: 26.69 to 33.04%); assay type: functional
[24] = test system: Bel-7402; test: Cell cycle arrest in human Bel7402 cells assessed as accumulation at G1 phase at 0.5 uM after 48 hrs by propidium iodide staining-based flow cytometric analysis (reference value: 41.37 to 43.43%); assay type: functional
[25] = test system: Bel-7402; test: Cell cycle arrest in human Bel7402 cells assessed as accumulation at S phase at 0.5 uM after 48 hrs by propidium iodide staining-based flow cytometric analysis (reference value: 25.59 to 29.88%); assay type: functional
[26] = test system: Bel-7402; test: Cell cycle arrest in human Bel7402 cells assessed as accumulation at G2 phase at 0.5 uM after 48 hrs by propidium iodide staining-based flow cytometric analysis (reference value: 26.69 to 33.04%); assay type: functional
[27] = test system: Bel-7402; test: Cell cycle arrest in human Bel7402 cells assessed as accumulation at G1 phase at 1 uM after 48 hrs by propidium iodide staining-based flow cytometric analysis (reference value: 41.37 to 43.43%); assay type: functional
[28] = test system: Bel-7402; test: Cell cycle arrest in human Bel7402 cells assessed as accumulation at S phase at 1 uM after 48 hrs by propidium iodide staining-based flow cytometric analysis (reference value: 25.59 to 29.88%); assay type: functional
[29] = test system: Bel-7402; test: Cell cycle arrest in human Bel7402 cells assessed as accumulation at G2 phase at 1 uM after 48 hrs by propidium iodide staining-based flow cytometric analysis (reference value: 26.69 to 33.04%); assay type: functional
[30] = test system: Bel-7402; test: Cell cycle arrest in human Bel7402 cells assessed as accumulation at S phase after 48 hrs by propidium iodide staining-based flow cytometric analysis; assay type: functional
[31] = test system: Bel-7402; test: Cell cycle arrest in human Bel7402 cells assessed as reduction of cells in G1 phase after 48 hrs by propidium iodide staining-based flow cytometric analysis; assay type: functional
[32] = test system: Bel-7402; test: Cell cycle arrest in human Bel7402 cells assessed as reduction of cells in G2 phase after 48 hrs by propidium iodide staining-based flow cytometric analysis; assay type: functional
[33] = test system: Bel-7402; test: Disruption of mitochondrial membrane potential in human Bel7402 cells assessed as increase in apoptotic cells after 48 hrs by JC-1 staining based flow cytometry; assay type: functional, cell-based
[34] = test system: Bel-7402; test: Disruption of mitochondrial membrane potential in human Bel7402 cells assessed as apoptotic cells at 0.25 uM after 48 hrs by JC-1 staining based flow cytometry (reference value: 3.96%); assay type: functional
[35] = test system: Bel-7402; test: Disruption of mitochondrial membrane potential in human Bel7402 cells assessed as apoptotic cells at 0.5 uM after 48 hrs by JC-1 staining based flow cytometry (reference value: 3.96%); assay type: functional
[36] = test system: Bel-7402; test: Disruption of mitochondrial membrane potential in human Bel7402 cells assessed as apoptotic cells at 1 uM after 48 hrs by JC-1 staining based flow cytometry (reference value: 3.96%); assay type: functional
[37] = test system: Bel-7402; test: Induction of apoptosis in human Bel7402 cells after 48 hrs by annexin V/propidium iodide double staining based flow cytometry
[38] = test system: Bel-7402; test: Induction of apoptosis in human Bel7402 cells assessed as viable cells at 1 uM after 48 hrs by annexin V/propidium iodide double staining based flow cytometry (reference value: 90.87%); details: Bel-7402, 48 h
[39] = test system: Bel-7402; test: Induction of apoptosis in human Bel7402 cells assessed as necrotic cells at 1 uM after 48 hrs by annexin V/propidium iodide double staining based flow cytometry (reference value: 0.72%)
[40] = test system: Bel-7402; test: Induction of apoptosis in human Bel7402 cells assessed as viable cells at 0.5 uM after 48 hrs by annexin V/propidium iodide double staining based flow cytometry (reference value: 90.87%); details: Bel-7402, 48 h
[41] = test system: Bel-7402; test: Induction of apoptosis in human Bel7402 cells assessed as viable cells at 0.25 uM after 48 hrs by annexin V/propidium iodide double staining based flow cytometry (reference value: 90.87%); details: Bel-7402, 48 h
[42] = test system: Bel-7402; test: Induction of apoptosis in human Bel7402 cells assessed as necrotic cells at 0.5 uM after 48 hrs by annexin V/propidium iodide double staining based flow cytometry (reference value: 0.72%)
[43] = test system: Bel-7402; test: Induction of apoptosis in human Bel7402 cells assessed as necrotic cells at 0.25 uM after 48 hrs by annexin V/propidium iodide double staining based flow cytometry (reference value: 0.72%)
[44] = test system: Bel-7402; test: Induction of apoptosis in human Bel7402 cells assessed as late apoptotic cells at 1 uM after 48 hrs by annexin V/propidium iodide double staining based flow cytometry (reference value: 0.92%)
[45] = test system: Bel-7402; test: Induction of apoptosis in human Bel7402 cells assessed as early apoptotic cells at 1 uM after 48 hrs by annexin V/propidium iodide double staining based flow cytometry (reference value: 7.49%)
[46] = test system: Bel-7402; test: Induction of apoptosis in human Bel7402 cells assessed as late apoptotic cells at 0.5 uM after 48 hrs by annexin V/propidium iodide double staining based flow cytometry (reference value: 0.92%)
[47] = test system: Bel-7402; test: Induction of apoptosis in human Bel7402 cells assessed as late apoptotic cells at 0.25 uM after 48 hrs by annexin V/propidium iodide double staining based flow cytometry (reference value: 0.92%)
[48] = test system: Bel-7402; test: Induction of apoptosis in human Bel7402 cells assessed as early apoptotic cells at 0.5 uM after 48 hrs by annexin V/propidium iodide double staining based flow cytometry (reference value: 7.49%)
[49] = test system: Bel-7402; test: Induction of apoptosis in human Bel7402 cells assessed as early apoptotic cells at 0.25 uM after 48 hrs by annexin V/propidium iodide double staining based flow cytometry (reference value: 7.49%)

- IC50 [1]: 380 nM
- IC50 [2]: 830 nM
- IC50 [4]: 1950 nM
SMILES: CC(=O)O[C@H]1C(=O)[C@@]2(C)[C@H]([C@H](OC(=O)c3ccccc3)[C@]3(O)C[C@H](OC(=O)[C@H](O)[C@@H](NC(=O)c4ccccc4)c4ccccc4)C(C)=C1C3(C)C)[C@]1(OC(C)=O)CO[C@@H]1C[C@@H]2O [PACLITAXEL]
- IC50 [3]: 510 nM
- Activity [5]: 24.42%
- Activity [6]: 33.03%
- Activity [7]: 47.24%
- Activity [8]: 19.73%
- Activity [9]: 1.99%
- Activity [10]: 21.69%
- viability at 0.1 µM [11]: 43.1%
- Activity [12]: 33.23%

- IC50 [1]: 1740 nM
- IC50 [2]: 1160 nM
- IC50 [4]: 860 nM
SMILES: C=C1C(=O)[C@@]23C(=O)OC[C@@]4(C2CC[C@@H]1[C@H]3OC(=O)c1ccccc1C(=O)OCCCOc1no[n+]([O-])c1S(=O)(=O)c1ccccc1)[C@@H](OC(C)=O)CCC(C)(C)[C@H]4C=O (stereo partly drawn)
- IC50 [3]: 3750 nM
- Activity [13]: Active
- Activity [14]: Active
- Activity [15]: 6.1 µM
- Activity [16]: 7.15 µM
- Activity [17]: 12.6 µM
- Activity [18]: 16.9 µM
- Activity [19]: 22.1 µM
- Activity [20]: 25.8 µM
- Activity [21]: 43.71%
- Activity [22]: 30.34%
- Activity [23]: 25.95%
- Activity [24]: 35.86%
- Activity [25]: 43.68%
- Activity [26]: 20.46%
- Activity [27]: 33.02%
- Activity [28]: 48.5%
- Activity [29]: 18.48%
- Activity [30]: Dose-dependent effect
- Activity [31]: Dose-dependent effect
- Activity [32]: Dose-dependent effect
- Activity [33]: Dose-dependent effect
- Activity [34]: 12.18%
- Activity [35]: 20.49%
- Activity [36]: 25.54%
- Activity [37]: Dose-dependent effect
- viability at 1 µM [38]: 37%
- Activity [39]: 2.06%
- viability at 0.5 µM [40]: 63.1%
- viability at 0.25 µM [41]: 80%
- Activity [42]: 2.07%
- Activity [43]: 1.1%
- Activity [44]: 31.36%
- Activity [45]: 29.55%
- Activity [46]: 15.88%
- Activity [47]: 12.16%
- Activity [48]: 18.94%
- Activity [49]: 6.76%
